# Results taken from article PMC5508335 (Journal of Veterinary Internal Medicine, 2017).
# Where two headings read alike, the source gives them in different places.
# B1: C1‐INH: human recombinant C1-esterase Inhibitor (protein, UniProt P05155 23-500, looked up)
# Plasma protease C1 inhibitor: NPNATSSSSQDPESLQDRGEGKVATTVISKMLFVEPILEVSSLPTTNSTTNSATKITANTTDEPTTQPTTEPTTQPTIQPTQPTTQLPTDSPTQPTTGSFCPGPVTLCSDLESHSTEAVLGDALVDFSLKLYHAFSAMKKVETNMAFSPFSIASLLTQVLLGAGENTKTNLESILSYPKDFTCVHQALKGFTTKGVTSVSQIFHSPDLAIRDTFVNASRTLYSSSPRVLSNNSDANLELINTWVAKNTNNKISRLLDSLPSDTRLVLLNAIYLSAKWKTTFDPKKTRMEPFHFKNSVIKVPMMNSKKYPVAHFIDQTLKAKVGQLQLSHNLSLVILVPQNLKHRLEDMEQALSPSVFKAIMEKLEMSKFQPTLLTLPRIKVTTSQDMLSIMEKLEFFDFSYDLNLCGLTEDPDLQVSAMQHQTVLELTETGVEAAAASAISVARTLLVFEVQQPFLFVLWDQQHKFPVFMGRVYDPRA
# How the values were obtained:
# [1] = system: canine osteosarcoma cell lines; experiment: Combination with MCT1/4 small molecule inhibitors in canine osteosarcoma cells; assay type: cell-based, dog
# healthy dogs = experiment: Endoscopy of upper gastrointestinal tract after 28 days of therapy; assay type: in vivo, dog; conditions: day 28; PO daily
# How it was run: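 Fifteen healthy dogs were randomized to five PO regimens for 28 days: aspirin 2 mg/kg/d, clopidogrel 2–3 mg/kg/d, prednisone 2 mg/kg/d, prednisone plus aspirin, or prednisone plus clopidogrel. The upper gastrointestinal tract was then assessed.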
# platelet function = experiment: PFA-100 closure time, antiplatelet responder status; assay type: in vivo, dog
# How it was run: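 Fifteen healthy dogs received PO aspirin 2 mg/kg/d, clopidogrel 2–3 mg/kg/d, or either drug combined with prednisone 2 mg/kg/d for 28 days. Responders were defined by PFA closure time: above 300 sec for aspirin, or more than 30% above baseline for clopidogrel. Responder status was compared among groups by Fisher's exact test, with P < 0.05 as significant.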
# platelet aggregation = conditions: cats with cardiovascular disease already receiving clopidogrel, n = 3
# [2] = system: platelet function (closure time)
# [3] = system: adrenal cortisol production; experiment: ACTH stimulation test, serum cortisol by radioimmunoassay; assay type: in vivo, dog; conditions: ± SEM
# How it was run: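 Dogs: 5 healthy controls and 10 previously diagnosed with hyperadrenocorticism. Each dog had two ACTH stimulation tests, one with a reference tetracosactrin product (0.04 mL/kg IV) and one with the test ACTH preparation (0.08 mL/kg IV). Blood was drawn just before injection and 60 minutes after. Serum cortisol was measured by validated radioimmunoassay and reported as mean ± SEM.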
# [4] = system: dogs given PEG before colonoscopy; experiment: Anti-emetic before orogastric PEG administration; assay type: in vivo, dog
# How it was run: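 46 dogs with naturally occurring disease needed PEG bowel cleansing before colonoscopy. They were randomized to one of two anti-emetics given SC 30 minutes before orogastric-tube PEG at 66 ml/kg. PEG was repeated 2 hours later without repeating the anti-emetic. Administration was by or under supervision of blinded authors. Vomiting and regurgitation were recorded after each PEG dose.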
# [5] = system: healthy purpose-bred dogs; experiment: Isoglycemic clamp in healthy dogs; assay type: in vivo, dog; conditions: 2.4 nmol/kg SC
# [6] = system: dogs with pulmonic stenosis; assay type: in vivo, dog
# [7] = system: dogs with gastrointestinal stromal tumors; experiment: Retrospective evaluation of toceranib in canine GIST; assay type: in vivo, dog
# RBCs = experiment: Lysis of canine RBCs by DMSO diluted in PBS; assay type: cell-based, dog
# [8] = crossover study of IV dipyrone to control fever; assay type: in vivo, horses; conditions: single 30 mg/kg IV, 6 hours post administration, versus placebo
# [9] = system: fecal microbiota of healthy dogs; experiment: Fecal microbiota qPCR Dysbiosis Index after oral tylosin; assay type: in vivo, dog; conditions: 20 mg/kg q12 hr for 7 days
# How it was run: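 Ten healthy pet dogs were randomized double-blind to oral test compound at 20 mg/kg (n = 6) or placebo capsule (n = 4), given q12 hr for 7 days. Dogs stayed on their usual diet. Fecal samples were taken on days 0, 7, 10, 21 and 63, and a fecal score (1–7) was recorded daily during dosing.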
# [10] = assay type: in vivo, cats; conditions: one 1.87 mg oral dose
# [11] = distribution of danofloxacin and tulathromycin in plasma, ISF and PELF by age; assay type: in vivo, calves; conditions: non‐linear mixed effect modeling
# healthy beagles = experiment: Serum cPLI after high-dose prednisolone in healthy beagles; assay type: in vivo, dog; conditions: 4 mg/kg/day SC for 2 or 3 weeks; six beagles
# [12] = system: dogs with idiopathic IMPA; experiment: Retrospective outcome of dogs with idiopathic IMPA; conditions: dog, in vivo
# [13] = system: New Zealand rabbits with dilated cardiomyopathy induced by doxorubicin; experiment: Doxorubicin-induced dilated cardiomyopathy in New Zealand rabbits; assay type: in vivo, rabbit
# healthy beagle dogs = conditions: oral administration, ref previous studies performed by these authors; cited from earlier work
# [14] = system: beagles with and without MVMD; experiment: Dobutamine stress echocardiography in beagles with mitral valve disease; assay type: in vivo, dog
# [15] = system: Dobermans with CHF due to DCM; experiment: Randomized placebo-controlled survival trial in Dobermans with CHF due to DCM; assay type: in vivo, dog; conditions: 50 mg twice daily plus standard therapies; 34 dogs; time to cardiac death
# [16] = system: dogs with hypoadrenocorticism; assay type: in vivo, dog
# canine leukocytes = experiment: LPS-stimulated leukocyte cytokine production in whole blood; assay type: cell-based, dog; conditions: 10^−7 M, 24 h
# How it was run: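 Blood from eight healthy adult dogs was incubated with test compound (10−7 M) or control for 24 h. Leukocytes were then stimulated with LPS, and TNF and IL-10 production were measured by a canine-specific multiplex assay.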
# [17] = system: dogs with ventricular tachyarrhythmias; experiment: Echocardiogram and 5-minute ECG before and after oral sotalol; assay type: in vivo, dog
# equine neutrophils = experiment: neutrophil respiratory burst, luminol chemoluminescence, opsonized zymosan; assay type: cell-based, horses; conditions: TX 0.5 to 20 μM; dose dependent
# canine complement = assay type: biochemical, dog; conditions: dose curves, at the doses evaluated
# [18] = 2 mg/kg every 12 hours for 30 days
# [19] = G2 MVMD, DIVEd/Ao less than 2.8
molecule,measurement,setting,value
COc1cccc2c1C(=O)c1c(O)c3c(c(O)c1C2=O)C[C@@](O)(C(=O)CO)C[C@@H]3O[C@H]1C[C@H](N)[C@H](O)[C@H](C)O1 [doxorubicin],activity in the presence of MCT1 and MCT4 small molecule inhibitors,[1],Synergistic activity
COC(=O)[C@H](c1ccccc1Cl)N1CCc2sccc2C1 [clopidogrel],dogs with endoscopic lesions,healthy dogs,0/3
same,dogs classified as responders based on PFA closure times,platelet function; day 14,3/3
same,dogs classified as responders based on PFA closure times,platelet function; day 28,3/3
same,PW-AA %Aggregation,platelet aggregation,4–19%
same,PFA-P2Y Closure Time,"[2]; cats already receiving clopidogrel, n = 6",> 300 s
same,PFA-P2Y Closure Time,"[2]; test repeated while receiving clopidogrel, n = 1",> 300 s
"corticotropin (SYSMEHFRWGKPVGKKRRPVKVYPNGAEDESAEAFPLEF; Corticotropin; UniProt P01189 138-176, looked up) [Acthelea]",post-ACTH serum cortisol,"[3]; control group, 5 healthy dogs, 60 minute post IV",9.00 ± 0.71 µg/dL
same,after ACTH serum cortisol,"[3]; treated group, 10 dogs with hyperadrenocorticism on trilostano",7.90 ± 2.1 µg/dL
CCN(CC)CCNC(=O)c1cc(Cl)c(N)cc1OC [metoclopramide],incidence of regurgitation,[4]; PEG Dose 1,52.4%
same,incidence of vomiting,"[4]; PEG Dose 1, anti-emetic SC 30 minutes before",23.8%
same,incidence of regurgitation,[4]; PEG Dose 2,31.6%
same,incidence of vomiting,[4]; PEG Dose 2,21.1%
Insulin glargine [Toujeo],dogs with peakless time-action profile,[5],4/8
same,"duration of action, median",[5],16.3 h
same,"peak of action, median",[5],6.3 h
same,Median onset of action,[5]; 8 healthy dogs,4.0 h
Oc1ccc2c(c1)[C@@]13CCCC[C@@]1(O)[C@@H](C2)N(CC1CCC1)CC3 [butorphanol],"heart rate, mean %change ± SD","[6]; 5 minutes post-butorphanol 0.2–0.25 mg/kg IV, n = 18 dogs",−21% ± 16
Cc1[nH]c(/C=C2\C(=O)Nc3ccc(F)cc32)c(C)c1C(=O)NCCN1CCCC1 [toceranib],dogs experiencing adverse events,"[7]; 16/28, majority Grade 1 or 2 gastrointestinal toxicities",57%
same,Clinical benefit (CB),"[7]; all dogs, 26/28",93%
same,Clinical benefit (CB),"[7]; dogs with gross disease, 5/7",71%
same,Clinical benefit (CB),[7]; dogs with microscopic disease,21/21
C[S+](C)[O-] [DMSO],lysis of RBCs,"RBCs; 10, 20, 70 and 80% DMSO",no hemolysis
same,lysis of RBCs,"RBCs; 30, 40 and 90% DMSO",mild hemolysis
same,lysis of RBCs,RBCs; 50 and 100% DMSO,moderate hemolysis
same,lysis of RBCs,RBCs; 60% DMSO (diluted in PBS),marked hemolysis
"Cc1c(N(C)CS(=O)(=O)O)c(=O)n(-c2ccccc2)n1C [dipyrone, Dipyrone]",control of fever,[8],effectively controlled fever
CC[C@H]1OC(=O)C[C@@H](O)[C@H](C)[C@@H](O[C@@H]2O[C@H](C)[C@@H](O[C@H]3C[C@@](C)(O)[C@@H](O)[C@H](C)O3)[C@H](N(C)C)[C@H]2O)[C@@H](CC=O)C[C@@H](C)C(=O)/C=C/C(C)=C/[C@@H]1CO[C@@H]1O[C@H](C)[C@@H](O)[C@@H](OC)[C@H]1OC [tylosin],development of diarrhea,[9],None of the dogs in either group developed diarrhea
same,"Dysbiosis Index, median","[9]; day 7, 6 dogs, day 0 −6.5",2.9
CN1CCN2c3ncccc3Cc3ccccc3C2C1 (stereo not drawn) [mirtazapine],"AUC, liver disease cats versus AMC cats",[10],not significantly different
CN1C[C@@H]2C[C@H]1CN2c1cc2c(cc1F)c(=O)c(C(=O)O)cn2C1CC1 [danofloxacin],age as covariate in plasma concentration differences,[11],not for danofloxacin treated calves
"C[C@]12C=CC(=O)C=C1CC[C@@H]1[C@@H]2C(=O)C[C@@]2(C)[C@H]1CC[C@]2(O)C(=O)CO [P, prednisone]",dogs with endoscopic lesions,healthy dogs,1/3
"CC(=O)Oc1ccccc1C(=O)O [A, aspirin]",dogs with endoscopic lesions,healthy dogs,1/3
same,dogs classified as responders based on PFA closure times,platelet function; day 14,2/3
same,dogs classified as responders based on PFA closure times,platelet function; day 28,1/3
CN(C)C(=N)N=C(N)N [metformin],activity in the presence of MCT1 and MCT4 small molecule inhibitors,[1],Synergistic activity
C[C@]12C=CC(=O)C=C1CC[C@@H]1[C@@H]2[C@@H](O)C[C@@]2(C)[C@H]1CC[C@]2(O)C(=O)CO [prednisolone],serum cPL concentration after versus before treatment,healthy beagles,significantly higher after than before treatment
same,dogs relapsed during tapering of medication,[12],13/23
same,median treatment duration,[12],397 days
O=C(N/N=C/c1cccs1)c1ccc2c(c1)OCO2 [LASSBio 294],E'/A' ratio,[13]; [18],< 1
same,E/A ratio,[13]; [18],< 1
same,increase of FS,"[13]; 2 mg/kg every 12 hours, n = 7, second week",35%
same,increase of shortening fraction,healthy beagle dogs,19.1%
CC(CCc1ccc(O)cc1)NCCc1ccc(O)c(O)c1 (stereo not drawn) [dobutamine],difference between pre and post stress EF%,[14]; G1 control group,0.25 ± 0.08
same,difference between pre and post stress FS%,"[14]; G1 control group, 5 then 10 μg/kg/minute infusion",0.44 ± 0.14
same,difference between pre and post stress EF%,[14]; [19],0.30 ± 0.08
same,difference between pre and post stress FS%,[14]; [19],0.49 ± 0.13
same,difference between pre and post stress EF%,"[14]; G3 MVMD, DIVEd/Ao above 2.8",0.13 ± 0.09
same,difference between pre and post stress FS%,"[14]; G3 MVMD, DIVEd/Ao above 2.8",0.19 ± 0.14
CC(C)NCC(O)COc1ccc(CC(N)=O)cc1 (stereo not drawn) [atenolol],"maxPG, mean %change ± SD",[6]; 2–3 weeks post-atenolol 1–1.5 mg/kg q12,−15% ± 9
same,"heart rate, mean %change ± SD","[6]; 2–3 weeks post-atenolol 1–1.5 mg/kg q12, n = 18",−17% ± 13
same,Percent change in VTI ratio,[6]; post-atenolol,6% ± 12
CC(=O)S[C@@H]1CC2=CC(=O)CC[C@]2(C)[C@H]2CC[C@@]3(C)[C@@H](CC[C@@]34CCC(=O)O4)[C@H]12 [spironolactone],median survival time,[15],183 days
CC(C)(C)C(=O)OCC(=O)[C@H]1CC[C@H]2[C@@H]3CCC4=CC(=O)CC[C@]4(C)[C@H]3CC[C@]12C [DOCP],median time between the DOCP and CHF,"[16]; 12 dogs, range 1-29 days",11 days
same,Median survival after the onset of CHF,[16]; HA/DOCP group,953 days
C=C1/C(=C\C=C2/CCC[C@]3(C)[C@@H]([C@H](C)CCCC(C)(C)O)CC[C@@H]23)C[C@@H](O)C[C@@H]1O [calcitriol],"LPS-stimulated IL-10 production, mean±SD",canine leukocytes; control 551 ± 323,791 ± 386 pg/mL
same,"LPS-stimulated leukocyte TNF production, mean±SD","canine leukocytes; eight dogs, control 1694 ± 1023",823 ± 862 pg/mL
CC(C)NCC(O)c1ccc(NS(C)(=O)=O)cc1 (stereo not drawn) [sotalol],"EF, mean percent change ± SD",[17]; 2–3 hours post-sotalol,−13 ± 16%
same,"FS, mean percent change ± SD",[17]; 2–3 hours post-sotalol,−14 ± 11%
same,"LVSA, mean percent change ± SD",[17]; 2–3 hours post-sotalol,−10 ± 12%
same,"heart rate, mean percent change ± SD","[17]; 2–3 hours post-sotalol 2.5 ± 0.2 mg/kg PO, n = 27",−18 ± 16%
"CC/C(=C(\c1ccccc1)c1ccc(OCCN(C)C)cc1)c1ccccc1 [TX, Tamoxifen]",neutrophil respiratory burst induced by opsonized zymosan,equine neutrophils,inhibits neutrophil respiratory burst
B1,inhibition of canine complement-mediated hemolysis,canine complement,dose‐dependent inhibition
